Experimental data published in PubChem BioAssay.
Activity calls are given as the source filed them.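 The calls were made as follows, unless noted: active = NADPH fluorescence slope more negative than the mean of all samples by about 3 SD, 99.7% confidence; inactive = the rest.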

How the values were obtained:
[1] = inhibitors of TNFa-induced NFkB p65 translocation, primary screen, imaging, HUVEC, MLSMR starter and 10KST1 sets (AID 438;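 active = inhibition above 20% together with a positive visual image hit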;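 also: compound added about 3h40 before a 20 min TNFalpha stimulation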;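 as to inhibition: signal is the nuclear over cytoplasmic p65 intensity ratio per well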); conditions: HUVEC TNFa-induced p65 nuclear translocation; cell count: measured here: nuclei count (cytotoxicity indicator), at 2.08 µM; inhibition: at 2 µM, stronger effect = higher value, 0% TNFa-plus-vehicle, 100% no-TNFa wells
[2] = inhibitors of mutant huntingtin aggregation, primary screen, imaging, exon1htt(103Q)mCFP cells, high-content imaging (AID 483;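 active = visual image review flags a hit and inhibition of aggregation exceeds 20%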;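 also: compound exposure lasted 3 days before fixation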;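 as to nuclei count: percent of the per-plate median nuclei count of sample wells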); conditions: exon1htt(103Q)mCFP cell line, aggregate imaging, at 2 µM; inhibition of aggregation: stronger effect = higher value; nuclei count: measured here: cell count, toxicity
[3] = inhibitors of E-selectin induction by TNFa, primary screen, imaging, HUVEC, immunofluorescence, MLSMR starter and 10KST1 sets (AID 487;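 active = visually confirmed hit in the image check and inhibition above 20%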;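 as to inhibition: signal is fraction of cell area covered by stained E-selectin grains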;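 as to nuclei count: 100% = median nuclei count of all wells on the same plate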); conditions: HUVEC TNFalpha-induced E-selectin immunofluorescence imaging, at 2 µM; inhibition: stronger effect = higher value; nuclei count: measured here: cell number, toxicity
[4] = target: Voltage-gated potassium channel subunit beta-2 (Rattus norvegicus) (UniProt P62483); experiment: KvBeta enzyme negative modulators, primary screen, biochemical, NADPH fluorescence (AID 622;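 active = fluorescence slope higher than the sample average by over 3 SD, cut at about -0.22 in these data, passing the limit was not always enough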;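 also: slope of raw intensity against log time taken from 70 to 1610 s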); conditions: recombinant KvBeta, 4-cyanobenzaldehyde reduction, at 10 µM, stronger effect = higher value
[5] = target: Voltage-gated potassium channel subunit beta-2 (Rattus norvegicus) (UniProt P62483); experiment: KvBeta positive modulators, primary screen, biochemical, NADPH fluorescence (AID 623); conditions: Recombinant KvBeta, NADPH fluorescence decrease slope, 10 min; at 10 µM; stronger effect = lower value;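 also: fluorescence intensity change per second fitted from 20 to 320 s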
[6] = target: Alpha-2C adrenergic receptor (Homo sapiens) (UniProt P18825); experiment: modulators of alpha2C/GIRK thallium flux, primary screen, cell-based, HEK293 alpha2C/GIRK1/2 (AID 624;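 active = fluorescence slope after compound addition differing from the mean of all screened samples at 99.7% confidence, in either direction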;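 also: slope of fluorescence ratio to pre-addition baseline per second over 15 to 24 s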); conditions: thallium flux BTC fluorescence, at 10 µM, actives lie on both sides
[7] = inhibitors of larval lipid processing in zebrafish, primary screen, whole organism, PED6 fluorescence, gall bladder and intestine (AID 686;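 active = a full or partial loss of lipid-probe fluorescence in the fish gall bladder, intestine or both, judged by eye; inactive = no fluorescence loss, or compound toxic to the fish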;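 also: larvae 5 to 7 days old with five fish per well; signal comes from phospholipase A2 cleavage of quenched PED6 carried via bile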); conditions: Zebrafish larvae PED6 lipid processing, fluorescence scoring; screened at 20 µM (by protocol)
How it was run: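 Incubation: overnight exposure of larvae to compound plus PED6 / Test system: live zebrafish larvae aged 5-7 days, whole organism / Amount: 5 larvae per well / Read-out basis: visual per-well fluorescence inhibition score / Signal: visual fluorescence microscopy scoring of gall bladder, gut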

[8] = inhibitors of Sendai virus-induced IRF3 signaling, primary screen, TLR/RLR signaling modifier project, cell-based, Sendai virus stimulus, luciferase, 10K MLSCN set (AID 602276;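 active = inhibition at or above 50% at 10 µM; inactive = inhibition below 50%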;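 also: firefly luciferase from ISG56 promoter only with Renilla not read in this screen; 0% = Sendai virus plus DMSO and 100% = medium plus DMSO without virus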); conditions: HEK293 RL24 IRF3 luciferase reporter, at 10 µM, stronger effect = higher value
[9] = inhibitors of poly I:C-induced TLR3 signaling, primary screen, cell-based, poly I:C stimulus, luciferase, 10K MLSCN set (AID 602277;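 active = inhibition of the reporter signal at or above 50%; inactive = inhibition below 50%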); conditions: HEK293-TLR3 RL24 IRF3 luciferase reporter, at 10 µM, stronger effect = higher value

Sequence of Voltage-gated potassium channel subunit beta-2 (Rattus norvegicus) (P62483 whole entry, looked up): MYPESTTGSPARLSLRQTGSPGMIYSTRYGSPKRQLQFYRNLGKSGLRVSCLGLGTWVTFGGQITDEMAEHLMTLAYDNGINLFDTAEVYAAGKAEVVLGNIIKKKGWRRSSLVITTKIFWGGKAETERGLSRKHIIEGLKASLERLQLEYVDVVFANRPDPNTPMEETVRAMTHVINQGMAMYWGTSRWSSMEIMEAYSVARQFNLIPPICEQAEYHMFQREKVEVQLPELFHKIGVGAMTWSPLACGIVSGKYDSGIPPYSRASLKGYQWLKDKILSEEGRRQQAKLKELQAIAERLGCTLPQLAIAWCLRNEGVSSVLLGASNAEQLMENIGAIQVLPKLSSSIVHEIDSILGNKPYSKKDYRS
Sequence of Alpha-2C adrenergic receptor (Homo sapiens) (P18825 whole entry, looked up): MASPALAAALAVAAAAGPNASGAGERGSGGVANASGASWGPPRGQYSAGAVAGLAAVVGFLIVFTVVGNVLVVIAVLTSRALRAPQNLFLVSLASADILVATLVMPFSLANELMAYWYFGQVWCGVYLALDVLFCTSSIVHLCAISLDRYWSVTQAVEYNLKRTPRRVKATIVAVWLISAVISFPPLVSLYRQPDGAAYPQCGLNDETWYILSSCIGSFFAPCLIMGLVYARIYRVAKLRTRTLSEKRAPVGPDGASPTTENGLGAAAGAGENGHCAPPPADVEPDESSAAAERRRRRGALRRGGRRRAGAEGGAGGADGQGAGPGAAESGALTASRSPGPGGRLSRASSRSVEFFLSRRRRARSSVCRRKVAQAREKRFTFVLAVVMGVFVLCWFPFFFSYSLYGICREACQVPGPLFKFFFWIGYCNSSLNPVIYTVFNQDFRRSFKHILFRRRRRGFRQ

| SMILES | cell count [1] | inhibition [1] | inhibition of aggregation [2] | nuclei count [2] | inhibition [3] | nuclei count [3] | fluorescence slope [4] | NADPH fluorescence slope [5] | slope [6] | outcome [7] | inhibition [8] | inhibition [9] |
| --- | --- | --- | --- | --- | --- | --- | --- | --- | --- | --- | --- | --- |
| COc1ccc(-c2noc(CSc3nc4ccccc4c(=O)n3-c3ccccc3)n2)cc1OC | 498 | -1.8% (inactive) | 12.7% (inactive) | 96.7% | -114% (inactive) | 128% | -0.412 (inactive) | -4.5e-05 (inactive) | 0.0108 (active) | inactive | 23.5% (inactive) | 26.1% (inactive) |
| CC12CN3CCN(CC(C3)C1(O)CN1CCCCC1)C2 (centres undefined) | 305 | 1.7% (inactive) | -16.8% (inactive) | 111% | -66.3% (inactive) | 121% | -0.347 (inactive) | -5.6e-05 (inactive) | 0.00521 (inactive) | inactive | 10.7% (inactive) | 35.8% (inactive) |
| Cc1ccc(NC(=O)CSc2nnc(-c3ccc(S(=O)(=O)N4CCOCC4)cc3)n2C)cc1 | 740 | -0.2% (inactive) | 0.9% (inactive) | 87% | 9.3% (inactive) | 111% | -0.384 (inactive) | -7.3e-05 (inactive) | 0.00534 (inactive) | inactive | 4.24% (inactive) | 4.26% (inactive) |
| Nn1c(SCC(=O)Nc2ccccc2)nnc1-c1cccnc1 | 502 | -4.8% (inactive) | 11% (inactive) | 126% | 7% (inactive) | 118% | -0.363 (inactive) | -3.7e-05 (inactive) | 0.00741 (inactive) | inactive | -6.03% (inactive) | -3.73% (inactive) |
| COc1cccc(Nc2nnc(SCC(=O)N3CC(C)OC(C)C3)s2)c1 (centres undefined) | 448 | 4.8% (inactive) | 14.5% (inactive) | 73.5% | -19.6% (inactive) | 117% | -0.409 (inactive) | -9.2e-05 (inactive) | 0.00562 (inactive) | inactive | -1.41% (inactive) | -10% (inactive) |
| COc1ccccc1OCc1nc2ccccc2[nH]1 | 391 | 1.3% (inactive) | 19.9% (inactive) | 101% | 29.8% (inactive) | 86.3% | -0.444 (inactive) | -7e-05 (inactive) | 0.0055 (inactive) | inactive | -14.3% (inactive) | -80.7% (inactive) |
| COc1ccccc1N1CCN(C(=O)C2CCN(S(=O)(=O)c3ccc(F)cc3)CC2)CC1 | 676 | 11.9% (inactive) | 6.6% (inactive) | 108% | -23.6% (inactive) | 96.3% | -0.415 (inactive) | -2.3e-05 (inactive) | 0.00451 (inactive) | inactive | -6.92% (inactive) | -9.69% (inactive) |
| COc1ccc(NC(=O)CC2CCCCC2)cc1OC | 258 | -5.5% (inactive) | -4.8% (inactive) | 91.1% | -69.1% (inactive) | 99.7% | -0.356 (inactive) | -2.3e-05 (inactive) | 0.00718 (inactive) | inactive | -6.37% (inactive) | -23% (inactive) |
| Cc1cc(NC(=O)CSc2nc(C3CC3)nc3sc4c(c23)CCC(C)C4)no1 (centres undefined) | 321 | -1.3% (inactive) | 0.7% (inactive) | 75.3% | -43% (inactive) | 113% | -0.394 (inactive) | -5.2e-05 (inactive) | 0.00786 (inactive) | inactive | -13.4% (inactive) | -24.3% (inactive) |
| COc1cccc2c(=O)cc(C)n(CC(=O)Nc3ccc(C)c(C)c3)c12 | 456 | 9.4% (inactive) | -8.4% (inactive) | 50.1% | 46.9% (inactive) | 85.2% | -0.364 (inactive) | -4.9e-05 (inactive) | 0.00483 (inactive) | inactive | 0.857% (inactive) | -0.697% (inactive) |
| CS(=O)(=O)N(CC(=O)N1CCCCCC1)c1ccc(Br)cc1 | 485 | -38.8% (inactive) | 20.1% (inactive) | 81.6% | 13.3% (inactive) | 95.6% | -0.353 (inactive) | -5.4e-05 (inactive) | 0.00619 (inactive) | inactive | 15.8% (inactive) | 16% (inactive) |
| CCCc1cc(N2CCCC2)n2nc(C)c(-c3ccccc3)c2n1 | 531 | -11% (inactive) | -13.4% (inactive) | 112% | -22.9% (inactive) | 122% | -0.118 (inactive) | 9.3e-07 (inactive) | 0.00457 (inactive) | inactive | 14% (inactive) | -0.253% (inactive) |
| N#Cc1ccc(CSc2nnc(-c3ccccn3)n2-c2ccccc2)cc1 | 363 | 5.8% (inactive) | 10.4% (inactive) | 91.3% | -10.3% (inactive) | 112% | -0.426 (inactive) | -1.1e-05 (inactive) | 0.00569 (inactive) | active; weak signal in gallbladder and intestine | 11.1% (inactive) | 9.06% (inactive) |
| CC(C)c1cc(C(=O)Nc2cccnc2)no1 | 250 | -2.8% (inactive) | -12.9% (inactive) | 103% | -9.6% (inactive) | 115% | -0.398 (inactive) | -6.1e-05 (inactive) | 0.00525 (inactive) | inactive | -22.1% (inactive) | -67.3% (inactive) |
| O=C(Nc1cccnc1)c1cc2c(ccc3ccccc32)o1 | 489 | 8.1% (inactive) | -7.4% (inactive) | 104% | -160% (inactive) | 140% | -0.355 (inactive) | -4.5e-05 (inactive) | 0.00441 (inactive) | inactive | -38.2% (inactive) | -135% (inactive) |
| CC(C)NC(=O)c1ccccc1NC(=O)CCS(=O)(=O)Cc1ccccc1 | 560 | 6.6% (inactive) | -10% (inactive) | 108% | -26% (inactive) | 107% | -0.516 (inactive) | 2.6e-05 (inactive) | 0.00472 (inactive) | inactive | -21.6% (inactive) | -8.53% (inactive) |
| Cc1ccc(-c2nn(-c3ccccc3)cc2/C=C(\C#N)c2cccc(C#N)c2)o1 | 264 | -9.3% (inactive) | -10% (inactive) | 97.5% | 3.9% (inactive) | 84.1% | -0.273 (inactive) | -2.6e-05 (inactive) | 0.0087 (active) | inactive | 13.8% (inactive) | 5.01% (inactive) |
| CCOC(=O)C1CCN(C(=O)Nc2ccc3nc(C)c(C)nc3c2)CC1 | 331 | 2% (inactive) | 26.1% (inactive) | 84.8% | -20.1% (inactive) | 90.9% | -0.00743 (active) | -2.9e-06 (inactive) | 0.00559 (inactive) | inactive | 8.11% (inactive) | 5.19% (inactive) |
| Cc1onc(-c2ccccc2)c1C(=O)NCc1cccnc1 | 272 | -15.4% (inactive) | -24.1% (inactive) | 120% | -22.8% (inactive) | 112% | -0.385 (inactive) | -6.1e-05 (inactive) | 0.00521 (inactive) | inactive | 6.6% (inactive) | 8.85% (inactive) |
| CC(Sc1n[nH]c(=O)[nH]c1=O)C(=O)OCc1ccccc1 (centres undefined) | 281 | -2.5% (inactive) | 10.6% (inactive) | 89.4% | -83.4% (inactive) | 116% | -0.305 (inactive) | -2.2e-05 (inactive) | 0.00608 (inactive) | inactive | 14.4% (inactive) | 10.9% (inactive) |
| CCc1nnc(NC(=O)CSc2nnc(-c3ccccc3OC)n2-c2ccccc2)s1 | 276 | -6.9% (inactive) | 14.1% (inactive) | 146% | -163% (inactive) | 128% | -0.396 (inactive) | -7.8e-05 (inactive) | 0.00574 (inactive) | inactive | 11.4% (inactive) | 8.06% (inactive) |
| CCOC(=O)c1ccc(NC(=O)N2CCN(Cc3cccc(F)c3)CC2)cc1 | 688 | -1.4% (inactive) | -19% (inactive) | 97.2% | -126% (inactive) | 109% | -0.424 (inactive) | -5e-05 (inactive) | 0.00506 (inactive) | inactive | 5.73% (inactive) | 7.2% (inactive) |
| O=C(Nc1ccon1)c1cccc(S(=O)(=O)N2CCCC2)c1 | 307 | -2.7% (inactive) | 21% (inactive) | 86.7% | -11.9% (inactive) | 102% | -0.374 (inactive) | -1.7e-05 (inactive) | 0.00556 (inactive) | inactive | 13.5% (inactive) | 13.6% (inactive) |
| O=C(Cn1c(=O)oc2ccccc21)N1CCN(c2ccccc2)CC1 | 421 | 2.6% (inactive) | 10% (inactive) | 99.1% | -10.5% (inactive) | 114% | -0.407 (inactive) | -4.3e-05 (inactive) | 0.00535 (inactive) | inactive | 8.94% (inactive) | 14.4% (inactive) |
| CC(C)Cn1c2c(c(O)c(C(=O)Nc3ncccc3O)c1=O)CCCC2 | 576 | -5.9% (inactive) | 9.6% (inactive) | 99.1% | 26.1% (inactive) | 105% | -0.38 (inactive) | -6.5e-05 (inactive) | 0.00432 (inactive) | inactive | 8.02% (inactive) | 10.1% (inactive) |
| C#CCOC(=O)C1C2C=CC(C2)C1C(=O)O (centres undefined) | 394 | 9.9% (inactive) | 7.3% (inactive) | 87.7% | -317% (inactive) | 115% | -0.341 (inactive) | -6.5e-05 (inactive) | 0.00609 (inactive) | inactive | 4.82% (inactive) | 0.62% (inactive) |
| COC(=O)c1cccc(NC(=O)CN2CCN(Cc3ccccc3)CC2)c1 | 382 | -6.1% (inactive) | -15.3% (inactive) | 124% | -28.9% (inactive) | 121% | -0.372 (inactive) | -9.8e-07 (inactive) | 0.0056 (inactive) | inactive | 12.8% (inactive) | 14.9% (inactive) |
